# According to ChEMBL document CHEMBL2150857, “Design, synthesis and biological evaluation of 5-hydroxy, 5-substituted-pyrimidine-2,4,6-triones as potent inhibitors of gelatinases MMP-2 and MMP-9” (Eur J Med Chem, 2012):
# Tests used:
# [1] = molecular target: T1, 72 kDa type IV collagenase (Homo sapiens, UniProt P08253); test: Inhibition of MMP2 using Mca-Pro-Leu-Gly-Leu-Dpa-Ala-Arg as substrate incubated for 30 mins prior to substrate addition measured after 3 hrs by fluorimetric assay
# Procedure, shortened: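 It is preincubated with inhibitor at 25 °C for 30 min. Substrate is added from a 25 μM solution and incubated 3 h at 37 °C. Acetic acid quench, fluorescence ex 340/em 405 nm. IC50 from 6 concentrations in triplicate, two runs.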
# Target sequence in this assay (P08253 whole entry): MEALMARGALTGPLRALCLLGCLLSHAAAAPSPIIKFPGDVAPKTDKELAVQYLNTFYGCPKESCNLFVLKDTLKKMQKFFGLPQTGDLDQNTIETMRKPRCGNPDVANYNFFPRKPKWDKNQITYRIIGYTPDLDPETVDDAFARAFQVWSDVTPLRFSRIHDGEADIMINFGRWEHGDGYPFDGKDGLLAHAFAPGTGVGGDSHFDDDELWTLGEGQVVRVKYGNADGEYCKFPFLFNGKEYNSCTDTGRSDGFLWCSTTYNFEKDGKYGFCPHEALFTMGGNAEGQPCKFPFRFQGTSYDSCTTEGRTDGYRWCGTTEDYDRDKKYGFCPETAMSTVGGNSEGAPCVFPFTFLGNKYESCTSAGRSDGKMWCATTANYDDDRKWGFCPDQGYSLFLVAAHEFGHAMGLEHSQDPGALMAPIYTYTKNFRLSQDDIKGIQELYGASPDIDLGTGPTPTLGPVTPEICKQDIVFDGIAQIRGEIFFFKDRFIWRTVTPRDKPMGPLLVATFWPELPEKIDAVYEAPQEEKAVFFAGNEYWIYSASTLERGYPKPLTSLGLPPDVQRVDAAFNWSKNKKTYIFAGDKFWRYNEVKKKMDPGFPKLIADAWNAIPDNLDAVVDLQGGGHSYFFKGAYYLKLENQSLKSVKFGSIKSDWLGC
# [2] = molecular target: T2, Matrix metalloproteinase-9 (Homo sapiens, UniProt P14780); test: Inhibition of recombinant MMP9 catalytic site using Mca-Pro-Leu-Gly-Leu-Dpa-Ala-Arg as substrate incubated for 30 mins prior to substrate addition measured after 3 hrs by fluorimetric assay
# Procedure, shortened: (§1)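 Recombinant catalytic-domain MMP-8 or MMP-9 (500 pM enzyme solution) is used in Tris-HCl 0.1 M pH 7.5, 0.1 M NaCl, 10 mM CaCl2, 0.05% Brij35, 1 mM APMA. Preincubated with inhibitor 30 min at 25 °C, then substrate (25 μM solution) 3 h at 37 °C. Acetic acid stop, fluorescence 340/405 nm. IC50 from six concentrations in triplicate, run twice.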
# Neutrophil collagenase [3] = molecular target: T3, Neutrophil collagenase (Homo sapiens, UniProt P22894); test: Inhibition of recombinant MMP8 catalytic site using Mca-Pro-Leu-Gly-Leu-Dpa-Ala-Arg as substrate incubated for 30 mins prior to substrate addition measured after 3 hrs by fluorimetric assay; procedure, shortened: as §1
# Target sequence in this assay (P22894 whole entry): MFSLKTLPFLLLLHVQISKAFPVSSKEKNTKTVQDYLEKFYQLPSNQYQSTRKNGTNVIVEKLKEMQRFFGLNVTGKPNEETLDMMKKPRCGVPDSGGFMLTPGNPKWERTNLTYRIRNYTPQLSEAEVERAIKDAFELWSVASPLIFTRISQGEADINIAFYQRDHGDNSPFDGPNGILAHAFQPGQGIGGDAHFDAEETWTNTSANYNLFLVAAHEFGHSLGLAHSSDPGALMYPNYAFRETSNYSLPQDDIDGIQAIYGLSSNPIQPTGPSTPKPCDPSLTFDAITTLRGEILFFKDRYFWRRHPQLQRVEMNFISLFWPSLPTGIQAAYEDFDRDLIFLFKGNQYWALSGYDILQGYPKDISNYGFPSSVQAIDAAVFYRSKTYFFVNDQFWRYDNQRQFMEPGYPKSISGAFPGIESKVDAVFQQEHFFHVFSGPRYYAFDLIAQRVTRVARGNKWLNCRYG
# [4] = molecular target: T1, 72 kDa type IV collagenase; test: Inhibition of MMP2 using Mca-Pro-Leu-Gly-Leu-Dpa-Ala-Arg as substrate at 10 uM incubated for 30 mins prior to substrate addition measured after 3 hrs by fluorimetric assay
# Procedure, shortened: (§2)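 Buffer: Tris-HCl 0.1 M pH 7.5, 0.1 M NaCl, 10 mM CaCl2, 0.05% Brij35, 1 mM APMA. Compound and enzyme 30 min at 25 °C, then substrate (25 μM solution) 3 h at 37 °C. Acetic acid quench, fluorescence ex 340/em 405 nm.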
# Target sequence in this assay (P08253 110-660 limits assumed): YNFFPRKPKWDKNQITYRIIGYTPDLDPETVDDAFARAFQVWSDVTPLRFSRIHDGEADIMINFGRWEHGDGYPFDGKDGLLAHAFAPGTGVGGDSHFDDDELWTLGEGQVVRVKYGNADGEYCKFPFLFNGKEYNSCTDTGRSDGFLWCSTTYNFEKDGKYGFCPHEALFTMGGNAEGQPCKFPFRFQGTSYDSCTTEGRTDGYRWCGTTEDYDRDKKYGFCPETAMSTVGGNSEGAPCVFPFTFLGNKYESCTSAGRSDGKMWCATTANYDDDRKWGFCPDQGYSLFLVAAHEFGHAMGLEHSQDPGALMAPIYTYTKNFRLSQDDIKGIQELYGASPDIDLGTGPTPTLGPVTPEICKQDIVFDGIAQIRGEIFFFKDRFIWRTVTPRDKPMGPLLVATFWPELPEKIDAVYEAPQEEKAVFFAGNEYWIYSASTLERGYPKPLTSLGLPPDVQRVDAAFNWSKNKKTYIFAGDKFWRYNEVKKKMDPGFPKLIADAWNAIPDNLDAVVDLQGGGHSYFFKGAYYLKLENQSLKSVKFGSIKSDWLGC
# [5] = molecular target: T2, Matrix metalloproteinase-9; test: Inhibition of recombinant MMP9 catalytic site using Mca-Pro-Leu-Gly-Leu-Dpa-Ala-Arg as substrate at 10 uM incubated for 30 mins prior to substrate addition measured after 3 hrs by fluorimetric assay
# Procedure, shortened: (§3)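 Percent inhibition against control at a single concentration is measured on recombinant catalytic-domain MMP-8 or MMP-9 (500 pM enzyme solution). Tris-HCl 0.1 M pH 7.5 buffer with NaCl, CaCl2, Brij35, 1 mM APMA. Compound and enzyme 30 min at 25 °C, then substrate (25 μM solution) 3 h at 37 °C. Acetic acid stop, fluorescence 340/405 nm.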
# Neutrophil collagenase [6] = molecular target: T3, Neutrophil collagenase; test: Inhibition of recombinant MMP8 catalytic site using Mca-Pro-Leu-Gly-Leu-Dpa-Ala-Arg as substrate at 100 uM incubated for 30 mins prior to substrate addition measured after 3 hrs by fluorimetric assay; procedure, shortened: as §3
# Target sequence in this assay (P22894 101-467 limits assumed): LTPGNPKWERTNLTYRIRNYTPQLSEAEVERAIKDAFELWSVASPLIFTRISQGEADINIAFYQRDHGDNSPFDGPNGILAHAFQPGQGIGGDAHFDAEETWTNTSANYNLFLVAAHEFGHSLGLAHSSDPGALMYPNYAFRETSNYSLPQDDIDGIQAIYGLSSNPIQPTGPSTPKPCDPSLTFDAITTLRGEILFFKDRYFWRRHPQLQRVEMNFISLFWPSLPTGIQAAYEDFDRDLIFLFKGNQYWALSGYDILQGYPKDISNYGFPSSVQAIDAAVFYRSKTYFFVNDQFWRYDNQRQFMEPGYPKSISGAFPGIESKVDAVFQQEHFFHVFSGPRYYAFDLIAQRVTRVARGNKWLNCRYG
# [7] = molecular target: T2, Matrix metalloproteinase-9; test: Inhibition of recombinant MMP9 catalytic site using Mca-Pro-Leu-Gly-Leu-Dpa-Ala-Arg as substrate at 100 uM incubated for 30 mins prior to substrate addition measured after 3 hrs by fluorimetric assay; procedure, shortened: as §3
# [8] = molecular target: T1, 72 kDa type IV collagenase; test: Inhibition of MMP2 using Mca-Pro-Leu-Gly-Leu-Dpa-Ala-Arg as substrate at 100 uM incubated for 30 mins prior to substrate addition measured after 3 hrs by fluorimetric assay; procedure, shortened: as §2
# Target sequence in this assay (P08253 110-660 limits assumed): as the sequence (P08253 110-660 limits assumed) above
# T2 sequence (P14780 whole entry): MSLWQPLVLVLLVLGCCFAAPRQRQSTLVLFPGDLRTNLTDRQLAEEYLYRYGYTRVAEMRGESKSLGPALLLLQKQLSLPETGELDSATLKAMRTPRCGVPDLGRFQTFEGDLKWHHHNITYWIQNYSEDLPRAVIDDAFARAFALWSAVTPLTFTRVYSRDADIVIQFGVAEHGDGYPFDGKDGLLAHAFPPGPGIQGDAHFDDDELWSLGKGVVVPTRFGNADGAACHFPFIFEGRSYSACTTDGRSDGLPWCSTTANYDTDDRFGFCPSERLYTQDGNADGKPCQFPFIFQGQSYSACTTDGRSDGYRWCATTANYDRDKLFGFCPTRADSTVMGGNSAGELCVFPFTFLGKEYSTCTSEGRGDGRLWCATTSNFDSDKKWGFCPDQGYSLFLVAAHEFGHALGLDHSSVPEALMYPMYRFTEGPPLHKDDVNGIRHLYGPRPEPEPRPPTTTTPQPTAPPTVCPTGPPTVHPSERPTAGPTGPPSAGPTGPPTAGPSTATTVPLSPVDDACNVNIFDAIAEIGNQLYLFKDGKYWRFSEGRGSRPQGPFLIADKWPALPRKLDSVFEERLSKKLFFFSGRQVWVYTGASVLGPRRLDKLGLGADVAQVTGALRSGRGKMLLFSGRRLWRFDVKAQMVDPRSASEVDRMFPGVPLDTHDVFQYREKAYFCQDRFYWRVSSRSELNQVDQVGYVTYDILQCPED
SMILES,IC50 [1],IC50 [2],IC50 (Neutrophil collagenase [3]),also measured
O=C1NC(=O)C(O)(CC(=O)c2ccc(-c3ccc(OC(F)(F)F)cc3)cc2)C(=O)N1,143 nM,21 nM,715 nM,
COc1ccc(-c2ccc(C(=O)CC3(O)C(=O)NC(=O)NC3=O)cc2)cc1,121 nM,141 nM,184 nM,
CS(=O)(=O)c1ccc(-c2ccc(C(=O)CC3(O)C(=O)NC(=O)NC3=O)cc2)cc1,58 nM,650 nM,66 nM,
O=C1NC(=O)C(O)(CC(=O)c2ccc([N+](=O)[O-])cc2)C(=O)N1,,,63000 nM,inhibition [4]: 0%; inhibition [5]: 8%
O=C(Cc1ccc(-c2ccccc2)cc1)CC1(O)C(=O)NC(=O)NC1=O,,,,inhibition (Neutrophil collagenase [6]): 26%; inhibition [7]: 21%; inhibition [8]: 10%
O=C1NC(=O)C(O)(CC(=O)c2ccc(-c3ccsc3)cc2)C(=O)N1,181 nM,159 nM,153 nM,
O=C1NC(=O)C(O)(CC(=O)c2ccc(-c3ccc(Cl)cc3)cc2)C(=O)N1,278 nM,66 nM,271 nM,
Cc1ccc(-c2ccc(C(=O)CC3(O)C(=O)NC(=O)NC3=O)cc2)cc1,301 nM,103 nM,336 nM,
O=C1NC(=O)C(O)(CC(=O)c2ccc(C(F)(F)F)cc2)C(=O)N1,,,,inhibition [5]: 11%
CC(=O)c1ccc(-c2ccc(C(=O)CC3(O)C(=O)NC(=O)NC3=O)cc2)cc1,30 nM,170 nM,109 nM,
O=C1NC(=O)C(O)(CC(=O)c2ccc(-c3ccc(CO)cc3)cc2)C(=O)N1,148 nM,561 nM,210 nM,
O=C1NC(=O)C(O)(CC(=O)c2ccc(-c3cccc([N+](=O)[O-])c3)cc2)C(=O)N1,8100 nM,27500 nM,2600 nM,
CSc1ccc(-c2ccc(C(=O)CC3(O)C(=O)NC(=O)NC3=O)cc2)cc1,120 nM,86 nM,313 nM,
O=C1NC(=O)C(O)(CC(=O)c2ccccc2)C(=O)N1,,,,inhibition [4]: 0%
CN(C)C(=O)c1ccc(-c2ccc(C(=O)CC3(O)C(=O)NC(=O)NC3=O)cc2)cc1,1340 nM,3010 nM,2020 nM,
CC(=O)C(c1ccc(-c2ccccc2)cc1)C1(O)C(=O)NC(=O)NC1=O (centres undefined),,,,inhibition (Neutrophil collagenase [6]): 71%; inhibition [7]: 28%; inhibition [8]: 38%
